# ChEMBL document CHEMBL3400116, “Synthesis and activities towards resistant cancer cells of sulfone and sulfoxide griseofulvin derivatives” (Bioorg Med Chem Lett, 2015)
# Tests used:
# [1] = tested on: HCC1937; assay: Antiproliferative activity against exponentially growing adherent human HCC1937 cells assessed as inhibition of cell proliferation at 10 uM after 48 hrs by luminescence detection based ATPlite assay; conditions: HCC1937, 48 h
# [2] = tested on: HCC1937; assay: Antiproliferative activity against exponentially growing adherent human HCC1937 cells assessed as inhibition of cell proliferation after 48 hrs by luminescence detection based ATPlite assay; conditions: HCC1937, 48 h
# [3] = Antiproliferative activity against exponentially growing adherent human SCC114 cells assessed as inhibition of cell proliferation after 72 hrs by luminescence detection based ATPlite assay; format: functional; conditions: SCC114, 72 h
# Method in brief: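 SCC-114 cells seeded at 10^3 cells/well in 96-well plates and left to grow exponentially as adherent cultures. After 72 h exposure at 37 °C in 5% CO2, viability was read by ATPlite luminescence of ATP from viable cells. IC50 came from nonlinear regression with a sigmoidal dose-response and variable Hill slope.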
IC50 [2],SMILES,inhibition at 10 µM [1],IC50 [3]
> 10000 nM,COc1cc(OC)c2c(c1Cl)O[C@]1(C2=O)C(S(C)(=O)=O)=CC(=O)C[C@H]1C,40%,1900 nM
1600 nM,COc1cc(OC)c2c(c1Cl)O[C@]1(C2=O)C(S(=O)(=O)c2ccccc2)=CC(=O)C[C@H]1C,,1000 nM
> 10000 nM,CC(=O)O[C@H]1C(=O)[C@@]2(C)[C@H]([C@H](OC(=O)c3ccccc3)[C@]3(O)C[C@H](OC(=O)[C@H](O)[C@@H](NC(=O)c4ccccc4)c4ccccc4)C(C)=C1C3(C)C)[C@]1(OC(C)=O)CO[C@@H]1C[C@@H]2O [PACLITAXEL],0%,0.3 nM
900 nM,COc1cc(OC)c2c(c1Cl)O[C@@]1(C=C(S(=O)(=O)Cc3ccccc3)C(=O)C[C@H]1C)C2=O,,
1400 nM,COc1cc(OC)c2c(c1Cl)O[C@]1(C2=O)C(S(=O)(=O)Cc2ccccc2)=CC(=O)C[C@H]1C,,400 nM
> 10000 nM,COc1cc(OC)c2c(c1Cl)O[C@]1(C2=O)C(OCc2ccccc2)=CC(=O)C[C@H]1C,0%,980 nM
> 10000 nM,CCC1=C[C@@H]2CN(C1)Cc1c([nH]c3ccccc13)[C@@](C(=O)OC)(c1cc3c(cc1OC)N(C)[C@H]1[C@@](O)(C(=O)OC)[C@H](OC(C)=O)[C@]4(CC)C=CCN5CC[C@]31[C@@H]54)C2 [VINORELBINE],0%,0.07 nM
> 10000 nM,COC1=CC(=O)C[C@@H](C)[C@]12Oc1c(Cl)c(OC)cc(OC)c1C2=O [GRISEOFULVIN],0%,6400 nM
400 nM,COc1cc(OC)c2c(c1Cl)O[C@@]1(C=C([S+]([O-])c3ccccc3)C(=O)C[C@H]1C)C2=O (some centres undefined),,250 nM
700 nM,COc1cc(OC)c2c(c1Cl)O[C@@]1(C=C(S(=O)(=O)c3ccccc3)C(=O)C[C@H]1C)C2=O,,400 nM
5900 nM,COc1cc(OC)c2c(c1Cl)O[C@]1(C2=O)C(S(=O)(=O)CCN(C)C)=CC(=O)C[C@H]1C,,2800 nM
> 10000 nM,COc1cc(OC)c2c(c1Cl)O[C@]1(C2=O)C(SCCN(C)C)=CC(=O)C[C@H]1C,0%,1450 nM
> 10000 nM,COc1cc(OC)c2c(c1Cl)O[C@]1(C2=O)C(SCc2ccccc2)=CC(=O)C[C@H]1C,,
,COc1cc(OC)c2c(c1Cl)O[C@@]1(C=C([S+]([O-])Cc3ccccc3)C(=O)C[C@H]1C)C2=O (some centres undefined),,20 nM

SMILES,IC50 [2],inhibition at 10 µM [1],IC50 [3]
C/C(=C\c1csc(C)n1)[C@@H]1C[C@@H]2O[C@]2(C)CCC[C@H](C)[C@H](O)[C@@H](C)C(=O)C(C)(C)[C@@H](O)CC(=O)O1 [PATUPILONE],> 10000 nM,0%,0.17 nM
